Assay results: article PMC12770939 (Clinical Cancer Research, 2025)

Assays:
[1] = tested on: FGFR2-expressing cell lines; conditions: excess Bliss score, n=14 cell lines, Supplementary Fig. S11
[2] = tested on: phosphorylation of FGFR, FRS2α, PLCɣ, AKT, and ERK; test: Western blots of FGFR signaling; assay type: cell-based; conditions: SUM52PE, MFE296, and AN3CA cells; 24 h
Method in brief: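 Lysates resolved and transferred to nitrocellulose; blocked 1 h in 5% milk/TBST (20 mM Tris-HCl pH 7.5, 135 mM NaCl, 0.1% Tween 20) at RT. Primary antibodies 1:1,000 overnight at 4°C; HRP anti-mouse or anti-rabbit 1:10,000 1 h RT. Detection by ECL and film.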

[3] = tested on: SUM52PE, MFE296, AN3CA and MFE280 cell lines; test: Dose-response proliferation assays; assay type: cell-based; conditions: MFE296, AN3CA (FGFR2-high) and MFE280 (FGFR2-low)
p110α [4] = molecular target: p110α (Homo sapiens, UniProt P42336); test: Ubiquitin pulldown; assay type: cell-based; conditions: PIK3CA WT cell line SUM52PE; 6 hours
Chain of p110α (Homo sapiens, UniProt P42336) (P42336 whole entry): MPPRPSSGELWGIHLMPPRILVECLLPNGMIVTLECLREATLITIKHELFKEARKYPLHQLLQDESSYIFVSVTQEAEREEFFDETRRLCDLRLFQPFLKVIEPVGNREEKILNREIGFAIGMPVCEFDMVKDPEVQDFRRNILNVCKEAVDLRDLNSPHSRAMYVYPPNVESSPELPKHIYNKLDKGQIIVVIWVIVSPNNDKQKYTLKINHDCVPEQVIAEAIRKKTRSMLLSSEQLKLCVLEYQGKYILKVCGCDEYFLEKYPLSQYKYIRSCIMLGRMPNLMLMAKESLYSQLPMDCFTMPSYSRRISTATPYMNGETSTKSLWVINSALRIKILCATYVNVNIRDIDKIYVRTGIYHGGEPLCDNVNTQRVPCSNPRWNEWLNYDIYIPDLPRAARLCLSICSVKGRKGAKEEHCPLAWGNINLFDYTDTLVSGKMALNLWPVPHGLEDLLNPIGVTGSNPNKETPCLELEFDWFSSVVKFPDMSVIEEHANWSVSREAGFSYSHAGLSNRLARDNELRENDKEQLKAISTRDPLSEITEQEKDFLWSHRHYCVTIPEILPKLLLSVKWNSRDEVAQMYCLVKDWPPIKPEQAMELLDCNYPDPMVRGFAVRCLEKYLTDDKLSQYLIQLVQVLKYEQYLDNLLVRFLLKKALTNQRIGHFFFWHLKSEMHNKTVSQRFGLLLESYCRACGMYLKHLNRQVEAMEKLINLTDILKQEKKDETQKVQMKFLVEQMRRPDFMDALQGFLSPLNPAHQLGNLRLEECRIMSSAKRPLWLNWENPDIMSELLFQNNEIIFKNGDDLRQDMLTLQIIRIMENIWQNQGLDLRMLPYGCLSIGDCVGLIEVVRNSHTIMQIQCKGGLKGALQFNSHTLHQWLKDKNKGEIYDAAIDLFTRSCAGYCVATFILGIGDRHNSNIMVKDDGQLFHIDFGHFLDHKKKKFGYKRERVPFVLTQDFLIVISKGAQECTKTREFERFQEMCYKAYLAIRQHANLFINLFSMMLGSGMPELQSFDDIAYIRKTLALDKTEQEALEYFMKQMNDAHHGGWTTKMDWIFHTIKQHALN

p110α [5] = test: Ubiquitin pulldown; assay type: cell-based; conditions: 6 hours
mutated p110α = mutated p110α (Homo sapiens, UniProt P42336, H1047R); assay type: cell-based; conditions: FGFR2 N550K-overexpressing cells, not matched control cells; 24 h
Chain of mutated p110α (P42336 whole entry H1047R): as the sequence (P42336 whole entry) above, with H1047R counted along it
Chain of mutated p110α (O00459 whole entry partner): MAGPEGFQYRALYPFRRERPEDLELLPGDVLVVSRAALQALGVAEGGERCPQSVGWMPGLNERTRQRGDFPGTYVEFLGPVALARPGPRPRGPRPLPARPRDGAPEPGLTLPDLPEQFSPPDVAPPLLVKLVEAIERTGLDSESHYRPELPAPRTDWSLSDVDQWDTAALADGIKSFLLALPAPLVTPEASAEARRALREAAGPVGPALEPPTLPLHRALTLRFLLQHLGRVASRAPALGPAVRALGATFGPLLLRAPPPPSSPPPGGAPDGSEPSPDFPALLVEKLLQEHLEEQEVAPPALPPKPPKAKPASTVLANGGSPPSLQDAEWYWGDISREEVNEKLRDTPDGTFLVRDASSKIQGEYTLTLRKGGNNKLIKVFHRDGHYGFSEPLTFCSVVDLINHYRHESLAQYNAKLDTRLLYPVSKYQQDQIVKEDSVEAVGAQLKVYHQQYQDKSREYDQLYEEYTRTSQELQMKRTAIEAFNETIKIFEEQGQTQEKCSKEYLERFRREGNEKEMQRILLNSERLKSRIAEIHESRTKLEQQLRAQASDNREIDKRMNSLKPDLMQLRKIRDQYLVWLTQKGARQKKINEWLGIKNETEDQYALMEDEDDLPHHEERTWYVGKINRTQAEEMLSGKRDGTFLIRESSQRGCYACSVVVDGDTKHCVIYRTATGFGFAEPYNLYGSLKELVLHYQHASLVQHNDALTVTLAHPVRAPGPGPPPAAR

HER3–p85β interaction = test: Co-IP of p85β / HER3; assay type: cell-based
Method in brief: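 Cells exposed to test compound or FGFR2 inhibitor at several concentrations for 1 h. Lysis in Tris pH 7.5/NaCl/EDTA/1% NP40/10% glycerol with protease and phosphatase inhibitors. 1 mg lysate incubated overnight with anti-p85β (1:100, 1 mL), then protein A agarose 2 h. Immunoblot on nitrocellulose with 1:1,000 primary overnight at 4°C, HRP secondary 1:10,000 1 h RT, ECL/film. n=2.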

pAKT, pS6, Ki67 = test: IHC analysis of paired tumor tissue samples; assay type: in vivo, human; conditions: baseline vs C1D15 biopsies, nine patients
Method in brief: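 Paired FFPE tumor biopsies from baseline and C1D15 during oral once-daily dosing. IHC for Ki67 (rabbit mAb clone 30-9; nuclear staining), pAKT and pS6. Cytoplasmic pAKT/pS6 scored by H-score: intensity 0, 1+, 2+, 3+. H-score = Σ(% cells at each intensity × intensity).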

PIK3CA MAF in ctDNA = test: ctDNA PIK3CA mutation allele frequency dynamics; assay type: in vivo, human; conditions: pretreatment vs on-treatment, majority of paired specimens
[6] = Phase 1 study: plasma pharmacokinetics, noncompartmental analysis; assay type: in vivo, human
Method in brief: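 Oral single dose on C1D1, then 7-day washout with serial plasma PK sampling, then once-daily dosing from C1D8. PK population: patients with ≥1 dose and ≥1 evaluable post-dose sample. Parameters from plasma concentration–time profiles after single and multiple doses by noncompartmental analysis, summarized by dose level.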

[7] = tested on: MFM223 X2.2 tumor xenograft; test: MFM223 X2.2 xenograft efficacy study; assay type: in vivo, NCR nude mice; conditions: single agent, 25 mg/kg daily for 22 days
MFM223 cell line = test: Live-cell imaging by IncuCyte, long-term proliferation; assay type: cell-based; conditions: single agent
Method in brief: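 Plated at 2,000 cells/well; inhibitors added next day at set concentrations. Medium with or without inhibitors renewed every 7 days. Phase-contrast imaging every 4 h in IncuCyte Zoom; confluence tracked in six replicate wells for the whole experiment.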

PIK3CAmut solid tumors = test: Phase 1 study: antitumor activity per RECIST v1.1; assay type: in vivo, human
pAKT = test: Western blots of PI3K signaling feedback over time; assay type: cell-based; conditions: PIK3CAmut MFM223 cells
Method in brief: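 PIK3CA-mutant MFM223 and PIK3CA-WT SUM52PE cells treated with 0.5 μmol/L test compound or 1 μmol/L reference PI3Kα inhibitor, with lysates taken at several durations. Immunoblotted for pHER3 and pAKT: nitrocellulose, 5% milk/TBST block, primary 1:1,000 overnight at 4°C, HRP secondary 1:10,000, ECL/film. n=2.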

[8] = tested on: FDG uptake of target lesions; test: FDG-PET imaging pharmacodynamic response; assay type: in vivo, human
Method in brief: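 FDG-PET at baseline and after 2 weeks of oral once-daily dosing (C1D22–28; C1D15–22 for backfill). On-treatment scans 1–4 h post-dose; blood glucose <180 mg/dL required. Central read by one radiologist; up to five target lesions (tumor:background ≥2:1, longest diameter ≥15 mm). PMR: >25% decrease in mean % change of lean-body-mass-corrected SUVmax, no new FDG-avid lesions.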

[9] = Phase 1 dose-escalation study NCT03006172 arm A: safety, DLT, MTD; assay type: in vivo, human
RAS-GTP = RAS-GTP pulldown and RAS co-IP; assay type: cell-based; conditions: MFM223 or MFE280 cells
Method in brief: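 Cells treated with FGFR2 inhibitor or lapatinib for varying durations. Lysis on ice in 25 mM Tris pH 7.5, 150 mM NaCl, 1 mM EDTA, 1% NP40, 5 mM MgCl2, 10% glycerol plus inhibitors. Lysates incubated with capture bead conjugate or mouse IgG magnetic beads (control) at 4°C for 5 h. Beads washed 3× in cold buffer, eluted in sample buffer, immunoblotted.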

[10] = tested on: phosphorylation of FGFR2, HER3 and AKT; test: Immunoblotting after 1 hour treatment; assay type: cell-based; conditions: solely in MFE280 cells, 2-μmol/L
Method in brief: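 Cells treated 1 h with 0.03 μmol/L FGFR2 inhibitor or 2 μmol/L lapatinib, then immunoblotted. Transfer to nitrocellulose; block 1 h in 5% milk/TBST RT. Primary antibody 1:1,000 overnight at 4°C; HRP secondary 1:10,000 1 h RT; ECL with film. n=2.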

CCN1CCN(c2ccc(Nc3cc(N(C)C(=O)Nc4c(Cl)c(OC)cc(OC)c4Cl)ncn3)cc2)CC1 [infigratinib]
combination effect with inavolisib [1]: synergized | reduction of phosphorylation of FGFR and downstream effectors [2]: equal potency | sensitivity of cell lines [3]: sensitive

C[C@H](Nc1ccc2c(c1)OCCn1cc(N3C(=O)OC[C@H]3C(F)F)nc1-2)C(N)=O [inavolisib]
ubiquitination of p110α (p110α [4]): no ubiquitination | ubiquitination of p110α (p110α [5]; PIK3CAmut cell lines MFM223 and MFE280): induced ubiquitination | mutated p110α protein level (mutated p110α): degradation | binding of p85β to HER3 (HER3–p85β interaction; SUM52PE, MFM223, and MFE280 cells, 1 hour): did not affect | PI3K pathway activity (H-scores pAKT, pS6) and Ki67 proliferation (pAKT, pS6, Ki67): consistent decrease | PIK3CA MAF over time (PIK3CA MAF in ctDNA): decreased | accumulation ([6]; continuous once-daily dosing): twofold | half-life ([6]; human, plasma, oral): 16 h | plasma exposure versus dose ([6]; single and multiple doses, 6-12 mg): dose-proportional | tumor growth [7]: did not result in tumor growth inhibition | day of rebound in proliferation (resistance) after treatment initiation (MFM223 cell line): 11 days | median progression-free survival (PFS) (PIK3CAmut solid tumors; 95% CI, 3.5–7.3): 3.7 months | landmark PFS rate at 6 months (PIK3CAmut solid tumors; 95% CI, 15–59): 37% | clinical benefit rate (PIK3CAmut solid tumors; N = 20 (n = 9)): 45% | best overall response rate (PR) (PIK3CAmut solid tumors; patients with measurable disease (n = 19), RECIST v1.1): 26% | duration of response (PIK3CAmut solid tumors; responders with a confirmed response, 95% CI, 3.0–not evaluable): 3.7 months | time to pAKT reactivation (pAKT; 0.5-μmol/L inavolisib): 24 hours | mean reduction in uptake ([8]; 6 mg): 25% | patients achieving a PMR ([8]; 6 mg, 4/7): 57% | mean reduction in uptake ([8]; >6 mg): 43% | patients achieving a PMR ([8]; >6 mg, 12/13): 92% | DLT-evaluable patients who experienced DLTs ([9]; 12-mg dose group, grade 4 hyperglycemia and grade 3 fatigue that lasted 5 days): two of four | Alopecia, related AE ([9]; All grades, N = 20): 3 (15) n (%) | Asthenia, related AE ([9]; All grades, N = 20): 2 (10) n (%) | Constipation, related AE ([9]; All grades, N = 20): 2 (10) n (%) | Decreased appetite, related AE ([9]; All grades, N = 20): 4 (20) n (%) | Diarrhea, related AE ([9]; All grades, N = 20): 9 (45) n (%) | Dysgeusia, related AE ([9]; All grades, N = 20): 2 (10) n (%) | Fatigue, related AE ([9]; All grades, N = 20): 3 (15) n (%) | Flatulence, related AE ([9]; All grades, N = 20): 2 (10) n (%) | Headache, related AE ([9]; All grades, N = 20): 2 (10) n (%) | Hyperglycemia, related AE ([9]; All grades, N = 20): 14 (70) n (%) | Hyponatremia, related AE ([9]; All grades, N = 20): 2 (10) n (%) | Lymphopenia, related AE ([9]; All grades, N = 20): 2 (10) n (%) | Nausea, related AE ([9]; All grades, N = 20): 3 (15) n (%) | Stomatitis (grouped term), related AE ([9]; All grades, N = 20): 4 (20) n (%) | Taste disorder, related AE ([9]; All grades, N = 20): 2 (10) n (%) | Thrombocytopenia, related AE ([9]; All grades, N = 20): 2 (10) n (%) | Total number of patients with at least one AE, related AE ([9]; All grades, N = 20): 19 (95) n (%) | Vision blurred, related AE ([9]; All grades, N = 20): 2 (10) n (%) | Vomiting, related AE ([9]; All grades, N = 20): 4 (20) n (%) | Weight decreased, related AE ([9]; All grades, N = 20): 3 (15) n (%) | patients with at least one related AE leading to dose modification ([9]; Eleven patients, N = 20): 55% | Alopecia, related AE ([9]; Grades 3–5, N = 20): 0 n (%) | Asthenia, related AE ([9]; Grades 3–5, N = 20): 1 (5) n (%) | Constipation, related AE ([9]; Grades 3–5, N = 20): 0 n (%) | Decreased appetite, related AE ([9]; Grades 3–5, N = 20): 0 n (%) | Diarrhea, related AE ([9]; Grades 3–5, N = 20): 0 n (%) | Dysgeusia, related AE ([9]; Grades 3–5, N = 20): 0 n (%) | Fatigue, related AE ([9]; Grades 3–5, N = 20): 1 (5) n (%) | Flatulence, related AE ([9]; Grades 3–5, N = 20): 0 n (%) | Headache, related AE ([9]; Grades 3–5, N = 20): 0 n (%) | Hyperglycemia, related AE ([9]; Grades 3–5, N = 20): 4 (20) n (%) | Hyponatremia, related AE ([9]; Grades 3–5, N = 20): 0 n (%) | Lymphopenia, related AE ([9]; Grades 3–5, N = 20): 1 (5) n (%) | Nausea, related AE ([9]; Grades 3–5, N = 20): 1 (5) n (%) | Stomatitis (grouped term), related AE ([9]; Grades 3–5, N = 20): 0 n (%) | Taste disorder, related AE ([9]; Grades 3–5, N = 20): 0 n (%) | Thrombocytopenia, related AE ([9]; Grades 3–5, N = 20): 0 n (%) | Total number of patients with at least one AE, related AE ([9]; Grades 3–5, N = 20): 8 (40) n (%) | Vision blurred, related AE ([9]; Grades 3–5, N = 20): 0 n (%) | Vomiting, related AE ([9]; Grades 3–5, N = 20): 0 n (%) | Weight decreased, related AE ([9]; Grades 3–5, N = 20): 1 (5) n (%) | grade 5 AE ([9]; N = 20): No grade 5 AE | grade of treatment-related diarrhea events ([9]; N = 20): 1 to 2 | treatment-related grade ≥3 gastrointestinal toxicities ([9]; N = 20): No treatment-related grade ≥3 gastrointestinal toxicities | serious AE related to inavolisib ([9]; grade 4 hyperglycemia, 12-mg cohort): One patient | colitis ([9]; monotherapy, including nine patients on treatment for ≥5 months): not observed | maximum tolerated dose (MTD) ([9]; once daily oral, patients with PIK3CAmut solid tumors): 9 mg | treatment-related rash ([9]; one patient, grade 1, N = 20): 5%

CS(=O)(=O)CCNCc1ccc(-c2ccc3ncnc(Nc4ccc(OCc5cccc(F)c5)c(Cl)c4)c3c2)o1 [lapatinib, reference compound]
effect on inavolisib-induced p110α ubiquitination (p110α [5]; MFE280 cells, combined with inavolisib): prevented | HER3–p85β interaction (HER3–p85β interaction; MFE280 FGFR2-low cells, 1 h): suppressed | RAS-GTP levels and RAS–p110α interaction (RAS-GTP): affected neither | phosphorylation of HER3 and AKT [10]: decreased phosphorylation

Cc1nc(NC(=O)N2CCC[C@H]2C(N)=O)sc1-c1ccnc(C(C)(C)C(F)(F)F)c1 [alpelisib, reference compound]
time to pAKT rebound (pAKT; 1-μmol/L alpelisib): 30 minutes

C[C@@H](Oc1ccc2[nH]nc(/C=C/c3cnn(CCO)c3)c2c1)c1c(Cl)cncc1Cl [LY2874455]
combination effect with inavolisib [1]: synergized
